# Source: PubChem BioAssay
# Most compounds without a hit are left out; they make up all but 2% or so of the library.
# PLK1 inh: blocks human PLK1 kinase activity; P53350; inhibition, % at 10 µM; 97,000 tested, 0.53% active; recombinant PLK1 kinase, TR-FRET peptide phosphorylation; AID 619;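 active = inhibition of 50% or more in the single-concentration screen; inactive = inhibition below 50%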;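 note: 0% = DMSO max control and 100% = H-89 dihydrochloride min control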
# Plk1 PBD FP: blocks phosphopeptide binding to human Plk1 polo box domain. P53350. Plk1 PBD phosphopeptide binding, fluorescence polarization. inhibition, %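 (tested at about 20 µM)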. 97,000 tested, 0.13% active; in the data active = inhibition above about 34%, passing the limit was not always enough
# LYP act: LYP (human) phosphatase activation; recombinant LYP, DiFMUP fluorescence; 0 = plate median, 100 = signal doubled; AID 697; activation, % at 2 µM; 96,000 tested, 0.11% active; Q9Y2R2;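 active = activation at 2 µM above a set limit, the mean plus 5 SD, cut at about 37% in these data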
# EphB4 antag: blocks human EphB4 binding to ephrin-B2; 97,000 tested, 0.15% active; EphB4 LBD / TNYL-RAW-Alexa532 peptide, fluorescence polarization; inhibition, % at 7 µM; AID 720;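 active = inhibition above the screen-wide mean inhibition plus 3 SD, cut at about 15% in these data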;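 note: 0% = DMSO wells and 100% = excess unlabeled TNYL-RAW peptide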
# PTPN22 inh 2: inhibitors of human LYP (PTPN22) phosphatase. Q9Y2R2. recombinant LYP catalytic domain, DiFMUP fluorescence. inhibition, % at 2 µM. 96,000 tested, 0.21% active;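 active = inhibition at 2 µM at or above a set limit, the screen mean plus 3 SD, cut at about 24% in these data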;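 note: 0% = DMSO with enzyme and 100% = enzyme fully blocked by orthovanadate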
# HIV Rev-RRE inh: HIV Rev-RRE protein-RNA interaction inhibition. Rev peptide-RRE RNA binding, FRET. inhibition, % at 8 µM. 97,000 tested, 0.79% active. AID 704;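 active = inhibition above the screen-wide mean plus 3 SD, cut at about 35% in these data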;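 note: 0% = median DMSO wells and 100% = median Neomycin B control wells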
# Target sequence (P05866 whole entry, looked up): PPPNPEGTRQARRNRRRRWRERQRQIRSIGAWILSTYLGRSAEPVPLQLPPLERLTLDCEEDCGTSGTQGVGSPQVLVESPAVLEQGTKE
#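 Probe or stimulus: fluorescein-Rev peptide as binding partner; assay system: Cy5-tagged RRE RNA duplex with fluorescein-tagged Rev peptide; timing: 5 min compound–RNA preincubation, then 15 min with peptide, 25 °C; medium: HEPES pH 7.5 buffer with KCl, MgCl2, NaCl and EDTA; signal: fluorescein-to-Cy5 FRET, 480 nm excitation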
# * = called active by the depositor; / = no result given; [ ] = remark or other dose.
SMILES,PLK1 inh,Plk1 PBD FP,LYP act,EphB4 antag,PTPN22 inh 2,HIV Rev-RRE inh
O=C(O)C1C2C=CC3(CN(Cc4ccco4)C(=O)C13)O2 (stereo not given),58*,2,/,-3,/,6
Cc1ccc(C(=O)NCCn2cc(SCC(=O)Nc3nnc(C)s3)c3ccccc32)cc1,62*,7,/,5,/,9
CCCCCCc1cc2cc(C(N)=O)c(=N)oc2cc1O,-8,-84,-1,1,-3,87*[fluorescence artefact?]
Cc1cc(OCC(=O)Nc2ccc(N3CCN(C(=O)c4ccco4)CC3)cc2)cc(C)c1Cl,-8,-5,-12,-6,16,-2
Cc1nnc(NC(=O)CSc2nccn2C)s1,-5,-3,0,71*,2,8
Cc1ccc2nc(N/N=C\c3ccc([N+](=O)[O-])o3)nc(-c3ccccc3)c2c1,-12,-8,-15,3,16,58*
CCOC(=O)C1C(c2ccccc2)C(C(=O)OCC)C1c1ccccc1 (stereo not given),-7,1,2,4,-7,2
CCN(CC)c1ccc(/C=N/N2CCOCC2)cc1,1,-5,-2,0,4,-2
Cc1cc(N2CCC(C)CC2)nc2cccc(O)c12,63*,-2,-9,2,8,8
COc1ccc2c(C)cc(SCC(=O)N3CCOCC3)nc2c1,-6,-81,1,-6,-5,60*
O=C(NC(C(=O)N/N=C/c1ccccc1)c1n[nH]c(=O)c2ccccc12)c1ccccc1 (stereo not given),-16,-15,-24,1,26*,4
CC12CC3(C)CC(C)(C1)CC(C(=O)NC1=NCCS1)(C2)C3,-4,-14,6,1,-9,17
COc1cccc(NC(=O)N2CCC(C(N)=O)(N3CCCCC3)CC2)c1,66*,-4,3,6,-4,5
CCN(CC)c1ccc(C=N/C(C#N)=C(\N)C#N)cc1,7,-4,-10,-2,7,53*
Cc1cccc(N2C(=O)c3cccc4c(N(C)CCO)ccc(c34)C2=O)c1,-29,-128,-8,5,9,129*[fluorescence artefact?]
CC1CCc2c(sc(NC(=O)c3ccc(Cn4cc([N+](=O)[O-])cn4)o3)c2C#N)C1 (stereo not given),-8,-6,-22,4,25*,14
CN1CCN(C(=O)c2ccc3c(c2)NC(=O)C(C)(C)O3)CC1,-16,-19,1,1,-2,11
Cc1cccc(CC(=O)Nc2cc(C)c3c(=O)oc4ccccc4c3n2)c1,-46,13,-2,3,0,11
Cc1cc(OCC(=O)N2CCCC2)cc(C)c1Cl,-11,-10,-1,0,0,-9
COc1cccc(-n2c(SCC(=O)N3CCOCC3)nnc2-c2c[nH]c3ccccc23)c1,63*,7,/,2,/,8
CN(C)CCN(Cc1ccccc1)c1nccc(N(C)C)c1C#N,-11,-10,-9,-3,11,-1
Cc1n[nH]c(C)c1N=Nc1cc(Cl)ccc1Cl,54*,13,-9,-5,13,4
OCc1nnc2c3ccccc3c(-c3ccccc3)nn12,4,11,-8,-7,10,5
COc1nc(-c2ccccc2)c2c(c1C#N)CC(C)(C)OC2,-3,6,12,4,-13,9
O=C(C1CCCN1S(=O)(=O)c1cccc2cccnc12)N1CCN(c2ccccc2)CC1 (stereo not given),-10,-27,4,1,-5,2
SMILES,PLK1 inh,Plk1 PBD FP,LYP act,EphB4 antag,PTPN22 inh 2,HIV Rev-RRE inh
CC1CCc2cccc3c2N1c1cc(C#N)c(C#N)cc1O3 (stereo not given),-4,1,10,-7,-9,40*
CCc1c(C)sc(NC(=O)c2cccs2)c1C(=O)OC(C)C,-2,-21,2,6,-1,15
CCCOc1cc(N(CC)CC)ccc1/C=C(/C#N)c1nc2ccc(C)cc2[nH]1,-74,-206,-7,-7,10,133*[fluorescence artefact?]
CC(C)Cc1nc2n[nH]c(N)c2c2c1CCCC2,69*,-7,7,3,-8,8
COc1ccccc1C1CC(c2c(-c3ccccc3)c3cc(Cl)ccc3[nH]c2=O)=NN1S(C)(=O)=O (stereo not given),-5,-28,-12,17*,14,6
COc1ccc(C(=O)Nc2cc(C(C)=O)c(/C=C/N(C)C)oc2=O)cc1,-16,-81,5,6,0,122*[fluorescence artefact?]
CCOC(=O)C1=C(CSc2nc3c(cc2C#N)CCC3)OC(N)=C(C#N)C1c1ccccc1 (stereo not given),-14,15,-10,6,9,21
Cn1c(SCC(=O)N2CCN(c3ccccc3)CC2)nnc1-c1c[nH]c2ccccc12,67*,15,/,-1,/,3
CC(=O)Nc1cccc2c1C(=O)N(c1cccc(C)c1)C2=O,-8,-3,0,6,-5,2
CCOC(=O)c1ccc(NC(=O)CSc2nc(NC(=O)c3ccccc3)c3c(C)c(C)oc3n2)cc1,0,-10,-24,1,25*,-1
CCOC(=O)C1=C(CSc2nc(-c3ccccc3)ccc2C#N)OC(N)=C(C#N)C1c1cccnc1 (stereo not given),-10,-31,27,5,-28,37*
Cc1ccc(C(=O)CC2(O)C(=O)N(C)c3ccccc32)o1 (stereo not given),63*,10,/,-5,/,2
COc1cccc(C2=CC(c3ccc(N(C)C)cc3)n3ncnc3N2)c1 (stereo not given),-10,-7,2,1,-5,34
COC(=O)c1cc2c(C)cc3ccc(C)cn3c-2c1C(=O)OC,-13,-19,8,-1,-11,36*
COc1ccc(Nc2nc(N)nc(SCc3nnc(C)s3)n2)cc1,-13,-50,-3,-1,6,-5
Cc1[nH]c2ccccc2c1/C=C/c1cc[n+](C)cc1,-69,-87,-4,2,7,138*[fluorescence artefact?]
C=CCN1C(=O)/C(=C/c2ccc(N(C)C)cc2)S/C1=N\c1nnc(CC)s1,-40,-91,13,-2,-15,131*[fluorescence artefact?]
CCCCOC(=O)c1ccc(NC(=O)Nc2ccc(OC)c(OC)c2)cc1,-9,-15,-8,1,7,4
